Experimental data reported in ChEMBL document CHEMBL4732025, “Assessment of the rules related to gaining activity against Gram-negative bacteria” (RSC Med Chem, 2021).

Legend:
[1] = test system: Escherichia coli; test: Antimicrobial activity against Escherichia coli K-12 mutant assessed as growth inhibition at 100 uM in presence of polymyxin B nonapeptide relative to control; type: functional
[2] = Inhibition of PK/LDH (unknown origin)
Summary of the method: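 Counter-screen of the auxiliary enzymes: 1 mM ADP, 2 mM PEP, 1 mM NADH, PK and LDH (0.05 U/mL each), 10 mM MgCl2, 200 mM KCl, 10 mM DTT in 100 mM Tris-HCl pH 7.6. Compound added from DMSO. NADH decrease monitored photometrically at room temperature for 30 min.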

[3] = Inhibition of IspE in Plasmodium falciparum incubated for 30 mins by microplate reader assay
Summary of the method: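 P. falciparum IspE with C-terminal His6, expressed in E. coli XL1 and purified by Ni2+ chelating chromatography and then G-25 gel filtration. Coupled PK/LDH assay with 1.0 mM CDP-ME in 100 mM Tris-HCl pH 7.6 plus MgCl2, KCl, DTT, NADH, PEP, ATP, PK and LDH. Compound added from DMSO. Read photometrically at room temperature for 30 min.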

[4] = target: T1, 4-diphosphocytidyl-2-C-methyl-D-erythritol kinase (Escherichia coli (strain K12), UniProt P62615); test: Inhibition of IspE expressed in Escherichia coli incubated for 30 mins by microplate reader assay
T1 sequence (P62615 whole entry): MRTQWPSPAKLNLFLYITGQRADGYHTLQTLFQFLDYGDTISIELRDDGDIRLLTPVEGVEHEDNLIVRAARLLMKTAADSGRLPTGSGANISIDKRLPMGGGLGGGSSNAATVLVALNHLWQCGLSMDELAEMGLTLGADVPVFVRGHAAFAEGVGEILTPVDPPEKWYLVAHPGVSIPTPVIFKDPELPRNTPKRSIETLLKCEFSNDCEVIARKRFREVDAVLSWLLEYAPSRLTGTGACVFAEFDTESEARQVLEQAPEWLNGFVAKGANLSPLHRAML

[5] = test system: Escherichia coli; test: Antimicrobial activity against Escherichia coli harboring delta tolC mutant assessed as growth inhibition at 50 uM relative to control; type: functional
Summary of the method: (§1)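 E. coli K12 wild-type and its ΔtolC and ΔacrB efflux mutants were used. Percentage growth inhibition was taken at 100 μM, or at 25 or 50 μM where compound solubility limited the top concentration, when no MIC could be determined.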

[6] = test system: Escherichia coli; test: Antimicrobial activity against Escherichia coli D22 assessed as growth inhibition at 25 uM relative to control; type: functional
Summary of the method: (§2)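 Broth growth assay with E. coli BL21(DE3)omp8 (porin-[…]), E. coli D22 or S. aureus Newman. Percent growth inhibition was measured at 100 μM, or at a lower concentration where compound solubility limited it, whenever no MIC could be determined.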

[7] = test system: Staphylococcus aureus; test: Antimicrobial activity against Staphylococcus aureus subsp. aureus str. Newman assessed as growth inhibition at 25 uM relative to control; type: functional; summary of the method: as §2
[8] = test system: Escherichia coli; test: Antimicrobial activity against Escherichia coli harboring delta tolC mutant assessed as growth inhibition at 25 uM relative to control; type: functional; summary of the method: as §1
[9] = test system: Plasmodium falciparum; test: Antiplasmodial activity against Plasmodium falciparum NF54 infected in human erythrocyte assessed as reduction in [3H]hypoxanthine incorporation incubated for 24 hrs by beta liquid scintillation counter analysis; type: functional
Summary of the method: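 Compounds (DMSO stocks) were titrated in duplicate over a 64-fold range at 1.25% haematocrit and 0.3% parasitaemia for 48 h. [3H]hypoxanthine (0.25 μCi/well) was then added for 24 h and incorporation counted by scintillation. Results are % of untreated control, with IC50 by linear interpolation.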

[10] = test system: HepG2; test: Cytotoxicity against human HepG2 cells at 25 uM after 72 hrs by MTT assay; type: functional
[11] = test system: Escherichia coli; test: Antimicrobial activity against Escherichia coli harboring deltaACRB mutant assessed as growth inhibition at 25 uM relative to control; type: functional; summary of the method: as §1
[12] = test system: Escherichia coli; test: Antimicrobial activity against Escherichia coli BL21 (DE3) assessed as growth inhibition at 25 uM relative to control; type: functional; summary of the method: as §2
[13] = test system: HepG2; test: Cytotoxicity against human HepG2 cells at 100 uM after 72 hrs by MTT assay; type: functional
[14] = test system: Staphylococcus aureus; test: Antimicrobial activity against Staphylococcus aureus subsp. aureus str. Newman assessed as growth inhibition at 100 uM relative to control; type: functional; summary of the method: as §2
[15] = test system: Escherichia coli; test: Antimicrobial activity against Escherichia coli harboring delta tolC mutant assessed as growth inhibition at 100 uM relative to control; type: functional; summary of the method: as §1
[16] = test system: Escherichia coli; test: Antimicrobial activity against Escherichia coli harboring deltaACRB mutant assessed as growth inhibition at 100 uM relative to control; type: functional; summary of the method: as §1
[17] = test system: Escherichia coli; test: Antimicrobial activity against Escherichia coli D22 assessed as growth inhibition at 100 uM relative to control; type: functional; summary of the method: as §2
[18] = test system: Escherichia coli; test: Antimicrobial activity against Escherichia coli BL21 (DE3) assessed as growth inhibition at 100 uM relative to control; type: functional; summary of the method: as §2
[19] = test system: Escherichia coli; test: Antimicrobial activity against Escherichia coli K-12 mutant assessed as growth inhibition at 100 uM relative to control; type: functional; summary of the method: as §1
[20] = test system: Staphylococcus aureus; test: Antimicrobial activity against Staphylococcus aureus subsp. aureus str. Newman assessed as growth inhibition at 50 uM relative to control; type: functional; summary of the method: as §2
[21] = test system: Escherichia coli; test: Antimicrobial activity against Escherichia coli BL21 (DE3) assessed as growth inhibition at 50 uM relative to control; type: functional; summary of the method: as §2
[22] = test system: Escherichia coli; test: Antimicrobial activity against Escherichia coli harboring deltaACRB mutant assessed as growth inhibition at 50 uM relative to control; type: functional; summary of the method: as §1
[23] = test system: HepG2; test: Cytotoxicity against human HepG2 cells at 50 uM after 72 hrs by MTT assay; type: functional
[24] = test system: Escherichia coli; test: Antimicrobial activity against Escherichia coli D22 assessed as growth inhibition at 50 uM relative to control; type: functional; summary of the method: as §2
[25] = Octanol/water partition co-efficient, log P of compound; type: physicochemical
Summary of the method: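 Log P(o/w) calculated in silico, not measured.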

In the case of `Nc1nc(=O)n(C2CCCS2)cc1C#CCNS(=O)(=O)C1CC1` (stereo unspecified), the inhibition at 100 µM [1] is reported as 6%, the IC50 [2] is reported as > 500 µM and the IC50 [3] is reported as > 500 µM. For the same molecule, the IC50 [4] was 1 µM.

`Cc1cc(-c2csc(NC(=O)[C@@H](NC(=O)OC(C)(C)C)N[C@@H](Cc3ccc(O)cc3)C(=O)O)n2)c(C)n1C` gave an inhibition at 50 µM [5] of 13%.

Work on `Cc1cc(-c2csc(NC(=O)[C@@H](NC(=O)OC(C)(C)C)N[C@H](C(=O)O)C(C)C)n2)c(C)n1C` yielded an inhibition at 50 µM [5] of 14%.

In the case of `CCCn1c(C)cc(-c2csc(NC(=O)c3ccco3)n2)c1C`, the inhibition at 25 µM [6] is reported as 9%, the IC50 [2] is reported as 65 µM and the inhibition at 25 µM [7] is reported as 6%. The inhibition at 25 µM [8] was 30%, the IC50 [9] was 5 µM and the inhibition at 25 µM [10] was 19%. It also gave an IC50 [3] of 57 µM, an inhibition at 25 µM [11] of 5% and an IC50 [4] of 91 µM. The inhibition at 25 µM [12] was 3%.

Work on `N[C@@H](NCC(=O)O)C(=O)Nc1csc(-c2ccccc2)n1` yielded an inhibition at 100 µM [13] of 17%, an inhibition at 100 µM [14] of 5% and an inhibition at 100 µM [15] of 10%. It also gave an inhibition at 100 µM [16] of 6%, an inhibition at 100 µM [17] of 15% and an inhibition at 100 µM [18] of 19%. The inhibition at 100 µM [19] was 22%.

Work on `CCCn1c(C)cc(-c2csc(NC(=O)c3cccs3)n2)c1C` yielded an IC50 [2] of 56 µM, an inhibition at 50 µM [20] of 7% and an inhibition at 50 µM [21] of 19%. For the same molecule, the inhibition at 50 µM [5] was 33%, the inhibition at 50 µM [22] was 7% and the IC50 [9] was 6 µM. It also gave an inhibition at 50 µM [23] of -3%, an IC50 [3] of 35 µM and an inhibition at 50 µM [24] of 4%. The IC50 [4] was 68 µM.

Molecule `Cc1cc(-c2csc(NC(=O)[C@@H](N)N[C@@H](Cc3ccc(O)cc3)C(=O)O)n2)c(C)n1C` has an inhibition at 100 µM [15] of 38%.

In the case of `CC(C)C[C@H](N[C@H](NC(=O)OC(C)(C)C)C(=O)Nc1csc(-c2ccccc2)n1)C(=O)O`, the inhibition at 100 µM [15] is reported as 3%.

`CC(C)(C)OC(=O)N[C@@H](NCC(=O)O)C(=O)Nc1csc(-c2ccccc2)n1` showed an inhibition at 100 µM [15] of 34%.

Work on `Cc1cc(-c2csc(NC(=O)[C@@H](N)NCC(=O)O)n2)c(C)n1C` yielded an inhibition at 100 µM [14] of 6%, an inhibition at 100 µM [15] of 57% and an inhibition at 100 µM [16] of 8%. The inhibition at 100 µM [17] was 3%, the logP [25] was 0.9 and the inhibition at 100 µM [18] was 18%. For the same molecule, the inhibition at 50 µM [23] was 19% and the inhibition at 100 µM [19] was 13%.

For `CCn1c(C)cc(-c2csc(NC(=O)[C@H](NCC(=O)O)NC(=O)OC(C)(C)C)n2)c1C`, the inhibition at 50 µM [5] was 41%.

For `Cc1cc(-c2csc(NC(=O)[C@@H](N)N[C@H](C(=O)O)C(C)C)n2)c(C)n1C`, the inhibition at 100 µM [15] was 42%.

`CC(C)C[C@H](N[C@H](N)C(=O)Nc1csc(-c2ccccc2)n1)C(=O)O` gave an inhibition at 100 µM [14] of 11%, an inhibition at 100 µM [15] of 32% and an inhibition at 100 µM [16] of 11%. It also gave an inhibition at 100 µM [17] of 18%, an inhibition at 100 µM [18] of 30% and an inhibition at 100 µM [19] of 18%.

In the case of `Cc1cc(-c2csc(NC(=O)[C@@H](N)N[C@@H](CC(C)C)C(=O)O)n2)c(C)n1C`, the inhibition at 100 µM [14] is reported as 52% and the inhibition at 100 µM [15] is reported as 58%.

In the case of `Cc1cc(-c2csc(NC(=O)[C@H](NCC(=O)O)NC(=O)OC(C)(C)C)n2)c(C)n1C`, the inhibition at 100 µM [15] is reported as 46%.

With `CC(C)[C@H](N[C@H](N)C(=O)Nc1csc(-c2ccccc2)n1)C(=O)O` the inhibition at 100 µM [14] was 5%, the inhibition at 100 µM [15] was 17% and the inhibition at 100 µM [16] was 2%. The inhibition at 100 µM [17] was 14%, the inhibition at 100 µM [18] was 16% and the inhibition at 100 µM [19] was 13%.

Work on `Cc1cc(-c2csc(NC(=O)[C@@H](NC(=O)OC(C)(C)C)N[C@@H](CC(C)C)C(=O)O)n2)c(C)n1C` yielded an inhibition at 50 µM [5] of 8%.

Molecule `CC(C)[C@H](N[C@H](NC(=O)OC(C)(C)C)C(=O)Nc1csc(-c2ccccc2)n1)C(=O)O` has an inhibition at 100 µM [15] of 21%.

`CCn1c(C)cc(-c2csc(NC(=O)[C@@H](N)NCC(=O)O)n2)c1C` showed an inhibition at 100 µM [13] of 23%, an inhibition at 100 µM [15] of 55% and an inhibition at 50 µM [20] of 14%. It also gave an inhibition at 100 µM [16] of 65%, an inhibition at 100 µM [17] of 20% and a logP [25] of 1.4. It also gave an inhibition at 100 µM [18] of 16% and an inhibition at 100 µM [19] of 13%.
